# From ChEMBL document CHEMBL1135543, “Alpha(1)-adrenoceptor antagonists. 4. Pharmacophore-based design, synthesis, and biological evaluation of new imidazo-, benzimidazo-, and indoloarylpiperazine derivatives” (J Med Chem, 2002)
# Tests used:
# [1] = target: T1, 5-hydroxytryptamine receptor 1A (Rattus norvegicus, UniProt P19327); test: Binding affinity against 5-hydroxytryptamine 1A receptor by displacing [3H]8-OH-DPAT radioligand in rat cortex membrane; format: cell membranes
# T1 sequence (P19327 whole entry): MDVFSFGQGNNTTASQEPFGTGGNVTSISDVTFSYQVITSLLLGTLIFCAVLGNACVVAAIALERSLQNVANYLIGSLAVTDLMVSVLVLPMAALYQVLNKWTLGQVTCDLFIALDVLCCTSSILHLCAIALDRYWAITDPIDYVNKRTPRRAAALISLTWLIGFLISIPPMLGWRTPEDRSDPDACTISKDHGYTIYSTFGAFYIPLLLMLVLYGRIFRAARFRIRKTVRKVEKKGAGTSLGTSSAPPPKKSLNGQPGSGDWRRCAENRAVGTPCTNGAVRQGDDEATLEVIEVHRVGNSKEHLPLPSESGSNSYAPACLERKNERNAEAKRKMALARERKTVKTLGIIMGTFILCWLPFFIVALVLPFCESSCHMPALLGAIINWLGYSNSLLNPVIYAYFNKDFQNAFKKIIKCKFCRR
# Method in brief: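 Rat cortex membranes, pre-incubated 10 min at 37 °C to remove endogenous 5-HT, stored at –80 °C, then resuspended in 50 mM Tris-HCl pH 7.4 (0.2–0.3 mg protein). GF/C filtration, scintillation counting.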
# [2] = target: T2, Adrenergic receptor alpha-2 (Rattus norvegicus, UniProt P22086+P19328+P22909); test: Binding affinity against Alpha-2 adrenergic receptor by displacing [3H]rauwolscine radioligand in rat cortex membrane; format: cell membranes, Brain
# T2 sequence (P22086 whole entry): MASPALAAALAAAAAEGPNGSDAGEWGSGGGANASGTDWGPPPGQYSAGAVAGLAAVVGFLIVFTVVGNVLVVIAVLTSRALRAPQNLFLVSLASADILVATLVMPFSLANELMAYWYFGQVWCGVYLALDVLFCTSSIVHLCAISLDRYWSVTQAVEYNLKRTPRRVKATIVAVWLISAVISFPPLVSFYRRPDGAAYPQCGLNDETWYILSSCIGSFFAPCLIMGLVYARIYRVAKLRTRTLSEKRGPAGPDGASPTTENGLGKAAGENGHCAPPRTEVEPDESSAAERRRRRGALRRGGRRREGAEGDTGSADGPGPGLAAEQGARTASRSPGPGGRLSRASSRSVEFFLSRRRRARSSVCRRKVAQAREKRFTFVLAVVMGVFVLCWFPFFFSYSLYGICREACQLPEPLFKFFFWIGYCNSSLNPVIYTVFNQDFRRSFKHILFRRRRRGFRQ
# T2 sequence (P19328 whole entry): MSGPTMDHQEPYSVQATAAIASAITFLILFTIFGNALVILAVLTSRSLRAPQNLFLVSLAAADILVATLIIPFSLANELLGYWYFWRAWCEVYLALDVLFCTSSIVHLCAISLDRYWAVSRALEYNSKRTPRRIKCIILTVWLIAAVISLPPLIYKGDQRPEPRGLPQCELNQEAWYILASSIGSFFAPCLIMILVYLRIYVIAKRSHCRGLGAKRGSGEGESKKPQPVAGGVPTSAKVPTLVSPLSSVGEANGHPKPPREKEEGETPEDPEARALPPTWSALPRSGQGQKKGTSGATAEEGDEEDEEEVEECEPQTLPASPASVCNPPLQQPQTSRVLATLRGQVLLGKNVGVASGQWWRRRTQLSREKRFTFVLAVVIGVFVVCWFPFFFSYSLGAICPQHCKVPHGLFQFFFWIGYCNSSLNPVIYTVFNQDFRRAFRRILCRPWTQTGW
# T2 sequence (P22909 whole entry): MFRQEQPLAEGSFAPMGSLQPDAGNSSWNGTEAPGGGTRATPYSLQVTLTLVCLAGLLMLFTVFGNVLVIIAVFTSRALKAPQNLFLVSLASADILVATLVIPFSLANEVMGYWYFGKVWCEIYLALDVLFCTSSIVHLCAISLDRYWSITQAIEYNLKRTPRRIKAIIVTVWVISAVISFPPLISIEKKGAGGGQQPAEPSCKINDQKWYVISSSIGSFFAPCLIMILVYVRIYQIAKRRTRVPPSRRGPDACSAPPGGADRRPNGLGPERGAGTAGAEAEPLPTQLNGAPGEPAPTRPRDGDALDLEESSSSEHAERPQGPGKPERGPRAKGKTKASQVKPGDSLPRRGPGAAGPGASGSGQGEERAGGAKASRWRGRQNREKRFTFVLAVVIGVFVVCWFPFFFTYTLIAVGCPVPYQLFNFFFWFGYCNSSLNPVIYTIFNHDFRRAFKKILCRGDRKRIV
# [3] = target: T3, Adrenergic receptor alpha-1 (Rattus norvegicus, UniProt P15823+P23944+P43140); test: Binding affinity against Alpha-1 adrenergic receptor by displacing [3H]-prazosin radioligand in rat cortex membrane; format: cell membranes, Brain
# T3 sequence (P15823 whole entry): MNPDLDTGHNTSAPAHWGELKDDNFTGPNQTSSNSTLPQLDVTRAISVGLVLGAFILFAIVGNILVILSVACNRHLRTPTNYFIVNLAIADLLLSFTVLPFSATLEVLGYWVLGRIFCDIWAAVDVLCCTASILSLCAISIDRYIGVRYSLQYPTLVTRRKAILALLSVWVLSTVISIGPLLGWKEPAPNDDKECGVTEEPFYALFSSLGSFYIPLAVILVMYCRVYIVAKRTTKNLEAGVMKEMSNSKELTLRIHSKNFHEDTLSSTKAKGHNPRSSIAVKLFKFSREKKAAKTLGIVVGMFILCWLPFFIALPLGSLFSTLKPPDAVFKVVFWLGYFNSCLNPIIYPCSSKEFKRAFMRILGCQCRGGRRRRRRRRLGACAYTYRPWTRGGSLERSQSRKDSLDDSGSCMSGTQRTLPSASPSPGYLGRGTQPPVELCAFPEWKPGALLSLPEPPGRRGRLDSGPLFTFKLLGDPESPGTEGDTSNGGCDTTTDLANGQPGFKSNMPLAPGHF
# T3 sequence (P23944 whole entry): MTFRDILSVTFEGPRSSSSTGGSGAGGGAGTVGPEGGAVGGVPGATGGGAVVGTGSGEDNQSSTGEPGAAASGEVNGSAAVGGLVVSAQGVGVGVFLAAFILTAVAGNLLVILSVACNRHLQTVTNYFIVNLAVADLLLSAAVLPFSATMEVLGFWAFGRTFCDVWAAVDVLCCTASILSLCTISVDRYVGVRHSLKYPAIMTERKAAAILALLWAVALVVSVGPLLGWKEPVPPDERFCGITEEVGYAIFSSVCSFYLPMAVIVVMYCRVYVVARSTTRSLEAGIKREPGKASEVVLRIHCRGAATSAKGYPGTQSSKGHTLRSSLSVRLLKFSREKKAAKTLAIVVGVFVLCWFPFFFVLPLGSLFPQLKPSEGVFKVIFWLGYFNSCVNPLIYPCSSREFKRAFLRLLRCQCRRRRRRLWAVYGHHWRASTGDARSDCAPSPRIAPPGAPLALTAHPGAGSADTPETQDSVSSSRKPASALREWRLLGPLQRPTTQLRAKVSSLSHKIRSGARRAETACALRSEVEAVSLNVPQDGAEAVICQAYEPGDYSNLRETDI
# T3 sequence (P43140 whole entry): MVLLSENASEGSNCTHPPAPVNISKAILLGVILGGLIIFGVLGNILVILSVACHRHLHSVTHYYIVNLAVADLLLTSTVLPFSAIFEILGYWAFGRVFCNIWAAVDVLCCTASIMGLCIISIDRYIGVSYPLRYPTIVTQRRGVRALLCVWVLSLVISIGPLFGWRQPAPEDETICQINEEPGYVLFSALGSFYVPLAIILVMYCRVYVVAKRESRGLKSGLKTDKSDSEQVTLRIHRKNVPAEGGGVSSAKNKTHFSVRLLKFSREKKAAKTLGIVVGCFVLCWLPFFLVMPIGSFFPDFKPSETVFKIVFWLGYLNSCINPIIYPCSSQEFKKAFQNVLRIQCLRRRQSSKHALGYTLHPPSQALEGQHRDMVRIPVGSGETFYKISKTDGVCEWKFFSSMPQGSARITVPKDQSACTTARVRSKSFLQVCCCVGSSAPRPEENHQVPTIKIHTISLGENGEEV
# Method in brief: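 Rat cerebral cortex membranes washed in 50 mM Tris-HCl pH 7.7 with 5 mM EDTA, stored at –80 °C, then assayed in 50 mM Tris-HCl pH 7.7 (0.2–0.3 mg protein). Incubation 60 min at 25 °C with 0.1 nM [3H]prazosin; nonspecific binding defined with 1 μM prazosin. Seven displacer concentrations in triplicate, GF/C filtration. IC50 by log-probit, Ki by Cheng–Prusoff (Kd 0.24 nM).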
# [4] = target: T3, Adrenergic receptor alpha-1; test: Binding affinity against Alpha-1 adrenergic receptor by displacing [3H]prazosin radioligand in rat cortex membrane.; format: cell membranes, Brain
# [5] = target: T3, Adrenergic receptor alpha-1; test: Intrinsic activity for displacement of [3H]prazosin from Alpha-1 adrenergic receptor of rat cerebral cortex membrane in the absence of 1 nM GTP; format: tissue-based
# Method in brief: (§1)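 [3H]prazosin competition on rat cerebral cortex membranes, run with and without GTP (1 nM in table footnote, 1 mM in text). The GTP shift is the ratio of the affinity constant with GTP to that without. Values are means ± SEM of three experiments.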
# [6] = target: T3, Adrenergic receptor alpha-1; test: Intrinsic activity for displacement of [3H]prazosin from Alpha-1 adrenergic receptor of rat cerebral cortex membrane in the presence of 1 nM GTP; format: tissue-based; method in brief: as §1
Ki [1] [µM],Ki [2] [µM],Ki [3] [µM],Ki [4] [µM],Ki [5] [µM],Ki [6] [µM],Structure (SMILES)
0.106,0.113,0.0064,,,,COc1ccccc1N1CCN(CCCCCCn2nc(-n3cnc4ccccc43)ccc2=O)CC1
0.617,,,,,,O=c1ccc(-n2ccnc2)nn1CCCN1CCN(c2ccccc2Cl)CC1
0.0987,0.0765,,0.006,,,COc1ccccc1N1CCN(CCCCCCCn2nc(-n3ccnc3)ccc2=O)CC1
,1.492,0.237,,,,COc1ccccc1N1CCN(CCn2nc(-n3ccnc3)ccc2=O)CC1
0.617,0.0315,0.0151,,,,O=c1ccc(-n2cnc3ccccc32)nn1CCCCCCN1CCN(c2ccccc2Cl)CC1
0.382,,,,,,COc1ccccc1N1CCN(CCCn2nc(-n3cnc4ccccc43)ccc2=O)CC1
0.141,0.0956,0.0068,,,,COc1ccccc1N1CCN(CCCCCn2nc(-n3ccc4ccccc43)ccc2=O)CC1
0.181,0.0058,0.0013,,,,O=c1ccc(-n2cnc3ccccc32)nn1CCCCN1CCN(c2ccccc2Cl)CC1
,0.138,0.0297,,,,O=c1ccc(-n2ccnc2)nn1CCCCCCN1CCN(c2ccccc2Cl)CC1
0.463,,,,,,COc1ccccc1N1CCN(CCCn2nc(-n3ccnc3)ccc2=O)CC1
0.514,0.104,0.0028,,,,COc1ccccc1N1CCN(CCCCCCn2nc(-n3ccc4ccccc43)ccc2=O)CC1
0.315,,,,0.0012,0.00097,COc1ccccc1N1CCN(CCCCn2nc(-n3cnc4ccccc43)ccc2=O)CC1
1.01,0.265,0.0704,,,,O=c1ccc(-n2cnc3ccccc32)nn1CCN1CCN(c2ccccc2Cl)CC1
0.541,0.35,0.033,,,,COc1ccccc1N1CCN(CCn2nc(-n3cnc4ccccc43)ccc2=O)CC1
0.103,0.17,0.0032,,,,COc1ccccc1N1CCN(CCCn2nc(-n3ccc4ccccc43)ccc2=O)CC1
0.461,,,,,,O=c1ccc(-n2cnc3ccccc32)nn1CCCN1CCN(c2ccccc2Cl)CC1
0.31,1.098,0.0227,,,,COc1ccccc1N1CCN(CCn2nc(-n3ccc4ccccc43)ccc2=O)CC1
0.351,0.127,0.0045,,,,O=c1ccc(-n2cnc3ccccc32)nn1CCCCCN1CCN(c2ccccc2Cl)CC1
,0.0898,0.0017,,,,COc1ccccc1N1CCN(CCCCCCCn2nc(-n3cnc4ccccc43)ccc2=O)CC1
,0.131,0.0525,,,,COc1ccccc1N1CCN(CCCCCCn2nc(-n3ccnc3)ccc2=O)CC1
0.323,0.134,0.0233,,,,O=c1ccc(-n2ccnc2)nn1CCCCCN1CCN(c2ccccc2Cl)CC1
0.223,0.427,0.0375,,,,COc1ccccc1N1CCN(CCCCCn2nc(-n3ccnc3)ccc2=O)CC1
,0.0652,0.0246,,,,O=c1ccc(-n2ccnc2)nn1CCCCN1CCN(c2ccccc2Cl)CC1
0.182,0.0103,0.001,,,,O=c1ccc(-n2cnc3ccccc32)nn1CCCCCCCN1CCN(c2ccccc2Cl)CC1
0.127,0.0305,0.0031,,,,COc1ccccc1N1CCN(CCCCCn2nc(-n3cnc4ccccc43)ccc2=O)CC1
,2.072,0.472,,,,O=c1ccc(-n2ccnc2)nn1CCN1CCN(c2ccccc2Cl)CC1
0.181,0.306,,0.0011,,,COc1ccccc1N1CCN(CCCCCCCn2nc(-n3ccc4ccccc43)ccc2=O)CC1
